Bioassay records (PubChem BioAssay)
Most compounds without a hit are left out; they make up all but 2.5% or so of the library.
dFosB act = enhances mouse delta FosB homodimer DNA binding; 340,000 tested, 0.99% active; purified delta FosB, TAMRA-CDK5 oligo fluorescence polarization; percent of positive-control signal above neutral wells; AID 493131; activation, % at 25 µM;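 active = mean activation above about 17%, with every replicate also reaching it, limit read from the data, passing the limit was not always enough; inconclusive = only one of the two conditions met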
Dyrk1A ADPGlo = inhibitors of rat Dyrk1A kinase; inhibition, % at 12.5 µM; Q63470; 310,000 tested, 0.43% active; AID 504441; ADP-Glo luminescence, NFATc1 peptide
NSD2 inh = blocks human histone methyltransferase NSD2. O96028. NSD2 peptide methylation, AlphaScreen, 120 min. inhibition, % at 12.5 µM. 310,000 tested, 0.54% active. AID 743445
SR-BI uptake up = SR-BI HDL lipid transfer activation | CHO ldlA[mSR-BI] cells, DiI-HDL uptake fluorescence, 3 h; 100 = double the neutral-control signal | activation, % at 12.5 µM | 320,000 tested, 0.096% active;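 active = mean replicate activation of at least 60% and every replicate at or above 60%; inconclusive = mean or all-replicate condition met, but not both; inactive = mean below 60% and not all replicates reaching 60%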
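Test system: SR-BI-overexpressing, LDLR-lacking CHO cells. Measured by: DiI fluorescence, bottom read. Medium: Ham's F12 with 0.5% BSA, HEPES 25 mM, pH 7.4. Timing: 3 h uptake period with compound, 37 °C.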
CDK5 inh = CDK5/p35 (human) kinase inhibition. AID 488839. Recombinant CDK5/p35, ADP-Glo luminescence, 60 min. 330,000 tested, 0.01% active. Q00535+Q15078. inhibition, % at 10 µM;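 active = highest replicate inhibition of at least 50% and at least 75% of replicates reaching 50%; inconclusive = only one of the two criteria met; inactive = both criteria failed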
SR-BI DiI inh = mouse SR-BI HDL lipid transfer inhibition. ldlA[mSR-BI] CHO cells, DiI-HDL uptake fluorescence, 3 h. Q61009. inhibition, % at 12.5 µM. 320,000 tested, 0.96% active;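 active = mean replicate inhibition of at least 70% and a set share of replicates each scoring 70 or more; inconclusive = meets just one of the two criteria; inactive = fails both criteria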
ADP-Glo artifact = counter-screen for Dyrk1A inhibitors: ADP-Glo luciferase artifacts. shares compounds with Dyrk1A ADPGlo. ADP-Glo luciferase artifact assay, no Dyrk1A, luminescence. AC50, µM (top dose mostly 12 µM). 1,300 tested, under 10 active. AID 588348;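 active = fitted half-maximal dose AC50 no more than ten times the top valid tested dose, with luminescence dropping as dose rises; inconclusive = poor fit, or flat fit with 30 to 70% inhibition; inactive = the rest, signal increases included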
Hits are given with their value; 0 = inactive; ? = inconclusive; - = no result shown; ! = not active in a repeat. Rule as the data show it, unless noted: active = inhibition above about 50%; inactive = the rest.

SMILES	dFosB act	Dyrk1A ADPGlo	NSD2 inh	SR-BI uptake up	CDK5 inh	SR-BI DiI inh	ADP-Glo artifact
COc1cccc(NC(=O)Nc2ccc3c(c2)N(C)C(=O)CS3)c1	0	50	0	0	0	0	0
CCN1CCN(Cc2ccc(NC(=O)c3ccc(C)c(NC(=O)N4CCNC4=O)c3)cc2C(F)(F)F)CC1	0	53.6!	-	0	0	0	0
CC1(C)Cc2nc3sc4c(SCC(=O)O)ncnc4c3cc2CO1	0	93	0	-	0	-	0
CCN1CCN(Cc2ccc(NC(=O)c3cc(NC(=O)c4nccnc4N)cc(OC)c3)cc2C(F)(F)F)CC1	0	54.5	-	0	0	0	0
N=C(N)N=Nc1c(O)[nH]c2ccc(Br)cc12	0	63	0	0	0	0	0
C[N+](C)(CCOc1ccccc1)Cc1ccccc1	0	68.9	-	0	0	0	0
CCOc1ccc(N(CC(=O)Nc2c(C)n(C)n(-c3ccccc3)c2=O)S(=O)(=O)c2ccc(F)cc2)cc1	0	0	0	0	0	0	-
O=C(O)c1cc(N/N=C/c2c(O)ccc3ccccc23)ccc1Cl	0	73	0	0	0	0	0
Cc1cc(=O)n(Cc2ccccc2)c2ccccc12	0	0	0	0	0	0	-
O=C1C2C(c3ccccc3)CC=CC2[C@H](c2ccoc2)N1Cc1ccccc1 (stereo partly specified)	0	60	-	0	0	0	0
O=C1C=CC(=O)N1CCCCCCCCCCN1C(=O)C=CC1=O	0	0	0	0	0	0	-
COc1ccc(NC(=O)O/N=C/c2ccccc2Cl)cc1	0	0	0	0	0	0	-
C#CCN(C(=O)C1CCC(=O)N(CCc2cccc(F)c2)C1)C1CCCCC1 (stereo unspecified)	-	-	0	-	-	-	-
Oc1ccc(-c2csc(-c3ccccc3)n2)cc1O	0	55	0	0	0	0	0
COc1ccc(C2/C=C\CN(S(=O)(=O)c3cccc4cccnc34)CC(=O)N2Cc2ccc(F)cc2)cc1 (stereo unspecified)	0	-	-	0	0	0	-
O=C(COC(=O)c1cccnc1Cl)NCc1ccc2c(c1)OCO2	0	0	0	0	0	0	-
Oc1ccc(NC(=S)N=Nc2c(O)[nH]c3ccc(Br)cc23)cc1	0	51	-	0	0	0	0
O=C(NC1CCC(O)CC1)c1ccc(NS(=O)(=O)c2cccc([N+](=O)[O-])c2)cc1 (stereo unspecified)	0	0	0	0	0	0	-
Cn1c(C(=O)NC2CC2)cc2c(=O)n(C)c3ccccc3c21	0	53.9	-	0	0	0	0
Cc1cccc(NCC(=O)NNC(=S)Nc2ccccc2)c1	0	-	0	0	0	0	-
O=C(Cn1cc(COc2ccccc2C(F)(F)F)nn1)c1ccc(O)cc1	0	50.8	-	0	0	0	0
CC(=O)Nc1nc2ccc(Br)cc2s1	0	71	0	0	0	0	0
COc1ccc(-c2cc3c(=O)n(CC(=O)NCc4ccc(C)cc4)ncn3n2)cc1	0	0	-	0	0	0	-
CSCCCNC(=O)c1cn(C(C)c2ccccc2)nn1 (stereo unspecified)	-	-	0	-	-	-	-
COc1ccc2c(c1)CCc1cn3nc(C)cc3nc1-2	0	81	0	-	0	-	0
SMILES	dFosB act	Dyrk1A ADPGlo	NSD2 inh	SR-BI uptake up	CDK5 inh	SR-BI DiI inh	ADP-Glo artifact
CN(C)CCNC(=O)c1cc2c(=O)n(C)c3ccccc3c2n1C	0	52.8	-	0	0	0	0
COc1cccc(-c2sc3ccccc3c2-c2ccc(OCCN3CCCC3)cc2)c1	0	51	-	0	0	0	0
COc1ccc(-c2csc(N)n2)cc1	0	0	0	0	0	0	-
Oc1ccc(-c2csc(-c3cccnc3)n2)cc1O	0	51	-	0	0	0	0
COc1ccc(N(CC(=O)Nc2ccc3c(c2)OCCO3)S(=O)(=O)c2c(C)nn(C)c2C)cc1	0	56	-	0	0	0	0
COC(=O)c1nn(-c2ccc3c(c2)OCO3)cc1O	0	69	0	0	0	0	0
CCCNC(=O)Cn1c(=O)/c(=C\c2ccc(-c3ccc([N+](=O)[O-])cc3)o2)s/c1=C\C(=O)C(C)(C)C	0	0	-	0	0	0	-
Cn1nnnc1Sc1ncnc2scc(-c3ccc[nH]3)c12	0	52	-	0	0	0	0
COc1cc2c(ccc3cc(OC)c(OC)c(O)c32)cc1O	0	93.6	-	0	80.6	0	0
Cc1ccc2oc(=O)c3cnn(CC(=O)NC4CCCCC4C)c3c2c1 (stereo unspecified)	0	61	-	0	0	0	0
COc1ccc(C2CC(c3ccccc3)=NN2c2ccc(Cl)c(C(=O)O)c2)cc1 (stereo unspecified)	0	0	0	0	0	0	-
CCOc1ccccc1C(=O)Nc1ccccc1C(N)=O	0	56	0	0	0	0	0
Cc1nc(COc2ccccc2Cl)sc1-c1ccnc(N)n1	0	79	0	0	0	0	0
Cc1cccc(NC(=O)N2CCC(N(C)CCC(C)C)CC2)c1	-	-	0	-	-	-	-
N#C/C(=C\C1=C(N2CCOCC2)C(=C\c2ccc(Cl)cc2)/CC1)C(=O)Nc1ccccc1F	0	0	0	0	0	0	-
C(=N\Nc1nc2ccccc2[nH]1)/c1ccccn1	0	0	0	0	0	0	-
Cn1c(Cn2c(=O)sc3ccccc32)nnc1SCC(=O)N1CCOCC1	0	0	-	0	0	0	-
COc1cc2ccc(=O)oc2c(O)c1OCC=C(C)C	0	0	-	0	0	0	-
Cc1ccccc1NC(=O)C1CCCN1S(=O)(=O)c1cccnc1 (stereo unspecified)	-	-	0	-	-	-	-
O=S(=O)(c1ccccc1)n1c(CN2CCOCC2)nc2ccccc21	-	-	0	-	-	-	-
COc1ccc(NC(=O)c2sc3nc(N4CCOCC4)c4c(c3c2N)CC(C)(C)OC4)cc1	0	0	0	0	0	0	-
Cc1ccc(C(=O)N2CCN(c3ccc(NC(=O)c4cccnc4)cc3)CC2)cc1	0	0	0	0	0	0	-
COc1ccc(C(=O)c2cnc3cc4c(cc3c2C)OCO4)cc1	0	0	0	0	0	0	-
COc1ccc(-n2c(Cn3c(=O)sc4ccccc43)nnc2SCC(=O)N2CCOCC2)cc1	0	55.9	-	0	0	0	0
Cc1c(Br)c([N+](=O)[O-])nn1CC(=O)NC1CCCCCC1	0	0	0	0	0	0	-
COc1cc(/C=N/N2C(=O)CSC2=S)ccc1O	0	52.2	0	0	0	0	0
Oc1ccc(/C=N/n2c(COc3ccccc3)n[nH]c2=S)c(O)c1	0	67	0	0	0	0	0
COc1ccc(-n2ccc(-c3nn(-c4cccc(C(F)(F)F)c4)ccc3=O)n2)cc1	0	51	0	0	0	0	0
COc1ccc(C)cc1NC(=O)C(c1ccccc1)N1CCN(CC(=O)NC2CC2)CC1 (stereo unspecified)	0	0	0	0	0	0	-
